Calls of active or inactive are those of the source. No cut-off for these calls is given here.
Key:
Homo sapiens [1] = species on record: Homo sapiens; experiment: Binding affinity to human telomeric G-quadruplex 5'-d(GGG[TTAGGG]3)-3' DNA assessed as change in melting temperature at 25 uM measured at 290 nM wavelength by circular dichroism spectroscopic analysis
Outline: (§1)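 HTG21 in 10 mM Tris-HCl, pH 7.4, 60 mM KCl. CD melting profiles were read at 265 nm and at 290 nm, and ΔTm was determined from them.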

Homo sapiens [2] = species on record: Homo sapiens; experiment: Binding affinity to human telomeric G-quadruplex 5'-d(GGG[TTAGGG]3)-3' DNA assessed as change in melting temperature at 25 uM measured at 265 nM wavelength by circular dichroism spectroscopic analysis; outline: as §1
Homo sapiens [3] = species on record: Homo sapiens; experiment: Binding affinity to human telomeric G-quadruplex 5'-d(GGG[TTAGGG]3)-3' DNA assessed as induction of conformation conversion from antiparallel to parallel type at 25 uM after 5 mins by circular dichroism spectroscopic analysis
[4] = Binding affinity to human biotinylated telomeric G-quadruplex 5'-d(GGG[TTAGGG]3)-3' DNA by surface plasmon resonance analysis
Outline: (§2)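 SPR with a Neutravidin-coated sensor chip. Biotinylated duplex DNA and biotinylated HTG21 were folded in running buffer (50 mM Tris-HCl, 100 mM KCl, pH 7.4, 0.005% Tween20) and immobilized. A range of ligand concentrations was injected simultaneously over G-quadruplex, duplex and blank reference channels. Binding plots from sensorgrams gave equilibrium constants (KD).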

[5] = Binding affinity to biotinylated duplex DNA (unknown origin) by surface plasmon resonance analysis; outline: as §2
[6] = Binding affinity to biotinylated duplex DNA (unknown origin) up to by surface plasmon resonance analysis; outline: as §2
Homo sapiens [7] = species on record: Homo sapiens; experiment: Binding affinity to human biotinylated telomeric G-quadruplex 5'-d(GGG[TTAGGG]3)-3' DNA up to 20 uM by surface plasmon resonance analysis; outline: as §2
HL-60 [8] = experiment: Binding affinity to G-quadruplex DNA in human HL60 cells assessed as telomere shortening at 1 uM after 12 days by restriction fragment length assay; assay type: cell-based
Outline: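 HL60 cells exposed to ligand for 12 days. Genomic DNA digested with Hinf1/Rsa1, run on 0.8% agarose gel and transferred to nylon membrane. DNA fixed by baking at 120 °C for 20 min. Membrane hybridized with DIG-labelled telomeric-repeat probe, then detected with anti-DIG-alkaline phosphatase.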

HL-60 [9] = experiment: Binding affinity to G-quadruplex DNA in human HL60 cells assessed as telomere shortening at 0.01 to 1 uM after 12 days by restriction fragment length assay
HL-60 [10] = experiment: Cytotoxicity against human HL60 cells at 0.5 to 1 uM treated every 3 days up to 12 days relative to control; assay type: functional, cell-based
HL-60 [11] = experiment: Induction of senescence in human HL60 cells assessed as increase in proportion of enlarged and flattened cells at 1 uM after 12 days by senescence-associated beta-galactosidase activity based optical microscopic analysis; assay type: functional, cell-based
Outline: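 HL60 cells treated continuously for 12 days; 0.1% DMSO as control. Cells fixed 15 min at room temperature in 2% formaldehyde/0.2% glutaraldehyde, then washed with PBS. Stained overnight at 37 °C with 1 mg/mL X-gal solution. Enlarged, flattened, stained cells viewed by optical microscopy.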

HL-60 [12] = experiment: Cytotoxicity against human HL60 cells treated every 3 days up to 12 days; assay type: functional, cell-based
HL-60 [13] = experiment: Cytotoxicity against human HL60 cells after 48 hrs by MTT assay; assay type: functional, cell-based; conditions: HL-60, 48 h
Outline: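 HL60 cells seeded at 1.0 × 10³ per well and exposed to a range of concentrations for 48 h at 37 °C, 5% CO₂. MTT (5 mg/mL) added for 4 h. Formazan dissolved in DMSO and OD read at 570 nm. Each dose tested in triplicate; IC50 derived from mean OD versus concentration curves.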

[14] = biological target: Telomerase reverse transcriptase (Homo sapiens, UniProt O14746); experiment: Inhibition of telomerase in human HL60 cell extract by TRAP-LIG assay; design: species or system HL-60
Outline: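 TRAP-LIG: compounds added to telomerase reaction mix containing HL60 cell extract. Ligand removed after enzyme incubation, before amplification. Purified extended products PCR-amplified for 35 cycles (94 °C 30 s, 61 °C 1 min, 72 °C 1 min). IC50 determined.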

Chain of Telomerase reverse transcriptase (O14746 whole entry): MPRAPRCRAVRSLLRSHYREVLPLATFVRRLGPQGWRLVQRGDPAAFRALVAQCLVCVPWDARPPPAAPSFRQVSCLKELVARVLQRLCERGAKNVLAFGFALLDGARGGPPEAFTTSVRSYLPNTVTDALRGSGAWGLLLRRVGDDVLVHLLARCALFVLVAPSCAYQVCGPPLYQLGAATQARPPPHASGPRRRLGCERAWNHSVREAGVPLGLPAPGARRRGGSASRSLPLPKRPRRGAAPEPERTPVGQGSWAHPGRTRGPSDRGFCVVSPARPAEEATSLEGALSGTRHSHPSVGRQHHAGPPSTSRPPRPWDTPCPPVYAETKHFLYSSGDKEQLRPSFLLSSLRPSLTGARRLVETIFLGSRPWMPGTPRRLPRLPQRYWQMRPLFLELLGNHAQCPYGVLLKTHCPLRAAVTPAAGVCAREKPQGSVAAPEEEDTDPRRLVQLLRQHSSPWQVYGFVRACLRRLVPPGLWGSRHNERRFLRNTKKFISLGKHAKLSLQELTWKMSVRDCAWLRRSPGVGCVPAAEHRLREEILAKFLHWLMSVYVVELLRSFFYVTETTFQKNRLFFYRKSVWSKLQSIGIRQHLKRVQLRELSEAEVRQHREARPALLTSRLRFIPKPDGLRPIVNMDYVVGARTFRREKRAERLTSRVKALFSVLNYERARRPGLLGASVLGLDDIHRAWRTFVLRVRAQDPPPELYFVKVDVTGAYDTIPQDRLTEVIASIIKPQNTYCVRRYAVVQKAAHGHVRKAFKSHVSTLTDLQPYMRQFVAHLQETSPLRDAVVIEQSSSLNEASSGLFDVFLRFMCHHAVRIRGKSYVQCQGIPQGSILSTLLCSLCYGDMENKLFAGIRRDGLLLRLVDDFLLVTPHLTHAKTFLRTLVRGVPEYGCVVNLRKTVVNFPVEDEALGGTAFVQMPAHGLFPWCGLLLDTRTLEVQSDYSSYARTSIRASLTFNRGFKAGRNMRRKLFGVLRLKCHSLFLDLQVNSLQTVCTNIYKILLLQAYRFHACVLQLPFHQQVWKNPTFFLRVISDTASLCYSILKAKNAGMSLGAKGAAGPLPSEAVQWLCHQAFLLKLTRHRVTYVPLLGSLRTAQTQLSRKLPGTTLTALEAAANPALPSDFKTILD

ΔTm (Homo sapiens [1]) [°C] | ΔTm (Homo sapiens [2]) [°C] | Activity (Homo sapiens [3]) | Kd [4] [µM] | SMILES | other results
2.6 | 7.3 | Active |  | CN(C)CCCNc1nc(-c2ccccc2NC(=O)CN2CCCC2)nc2ccccc12 | 
5.7 | > 28 | Active | 0.227 | CN(C)CCCNc1nc(-c2ccc(Cl)cc2NC(=O)c2ccc(NC(=O)CCN3CCCC3)cc2)nc2ccccc12 | Activity [6]: inactive
4.7 | 11.9 | Active |  | CN(C)CCCNc1nc(-c2ccccc2NC(=O)c2ccc(NC(=O)CN3CCOCC3)cc2)nc2ccccc12 | 
4.4 | 14.4 | Active |  | CN(C)CCCNc1nc(-c2ccc(Cl)cc2NC(=O)CCN2CCN(C)CC2)nc2ccccc12 | 
2.8 | 21.9 | Active | 0.302 | CCN(CC)CCC(=O)Nc1ccc(C(=O)Nc2cc(Cl)ccc2-c2nc(NCCCN(C)C)c3ccccc3n2)cc1 | Activity [6]: inactive
2.5 | 8.2 | Active |  | CCN(CC)CCC(=O)Nc1ccccc1-c1nc(NCCCN(C)C)c2ccccc2n1 | 
3.6 | 8.7 | Active |  | CN(C)CCCNc1nc(-c2ccccc2NC(=O)CCN2CCCC2)nc2ccccc12 | 
4.7 | 21.6 | Active | 3.06 | CN(C)CCCNc1nc(-c2ccc(Cl)cc2NC(=O)c2ccc(NC(=O)CCN3CCOCC3)cc2)nc2ccccc12 | Activity [6]: inactive
2.1 | 8 | Active |  | CN(C)CCCNc1nc(-c2ccccc2NC(=O)CCN2CCN(C)CC2)nc2ccccc12 | Activity (Homo sapiens [7]): inactive
14.8 | > 28 | Active | 0.379 | CN(C)CCCNCCC(=O)Nc1ccc(C(=O)Nc2cc(Cl)ccc2-c2nc(NCCCN(C)C)c3ccccc3n2)cc1 | Activity (HL-60 [8]): Active; Activity (HL-60 [9]): Active; Activity [6]: inactive; Activity (HL-60 [10]): Active; Activity (HL-60 [11]): Active; Activity (HL-60 [12]): Dose-dependent effect; IC50 (HL-60 [13]): 1.7 µM; IC50 [14]: 2.3 µM
3.4 | > 28 | Active | 0.276 | CN(C)CCCNc1nc(-c2ccc(Cl)cc2NC(=O)c2ccc(NC(=O)CCN3CCN(C)CC3)cc2)nc2ccccc12 | Activity [6]: inactive
8.2 | 21.7 | Active | 1.48 | CN(C)CCCNc1nc(-c2ccccc2NC(=O)c2ccc(NC(=O)CCN3CCN(C)CC3)cc2)nc2ccccc12 | Kd [5]: 13.2 µM
0.7 | 2.1 | Active |  | CCN(CC)CC(=O)Nc1ccccc1-c1nc(NCCCN(C)C)c2ccccc2n1 | 
11.6 | 21.6 | Active | 8.34 | CCN(CC)CC(=O)Nc1ccc(C(=O)Nc2ccccc2-c2nc(NCCCN(C)C)c3ccccc3n2)cc1 | Kd [5]: 11.9 µM
11.7 | 21.4 | Active |  | CN(C)CCCNc1nc(-c2ccccc2NC(=O)c2ccc(NC(=O)CN3CCCC3)cc2)nc2ccccc12 | 
0.9 | 4.3 | inactive |  | CN(C)CCCNc1nc(-c2ccccc2NC(=O)CCN2CCOCC2)nc2ccccc12 | 
0.6 | 3.1 | inactive |  | CN(C)CCCNc1nc(-c2ccccc2NC(=O)CN2CCN(C)CC2)nc2ccccc12 | Activity (Homo sapiens [7]): inactive
 | > 28 | Active | 1.11 | CN(C)CCCNCCC(=O)Nc1ccc(C(=O)Nc2ccccc2-c2nc(NCCCN(C)C)c3ccccc3n2)cc1 | Activity [6]: inactive; IC50 [14]: 30.9 µM
7.4 | 21.8 | Active | 2.75 | CN(C)CCCNc1nc(-c2ccccc2NC(=O)c2ccc(NC(=O)CN3CCN(C)CC3)cc2)nc2ccccc12 | Kd [5]: 39.7 µM
5.4 | 19.6 | Active | 1.61 | CCN(CC)CCC(=O)Nc1ccc(C(=O)Nc2ccccc2-c2nc(NCCCN(C)C)c3ccccc3n2)cc1 | Kd [5]: 22 µM
8.2 | 15.3 | Active |  | CN(C)CCCNc1nc(-c2ccccc2NC(=O)c2ccc(NC(=O)CCN3CCOCC3)cc2)nc2ccccc12 | 
0 | 0.5 | inactive |  | CN(C)CCCNc1nc(-c2ccccc2NC(=O)CN2CCOCC2)nc2ccccc12 | 
4.6 | 18.7 | Active |  | CN(C)CCCNc1nc(-c2ccccc2NC(=O)c2ccc(NC(=O)CCN3CCCC3)cc2)nc2ccccc12 | 
6.2 | 12.4 | Active | 3.36 | CN(C)CCCNCCC(=O)Nc1ccccc1-c1nc(NCCCN(C)C)c2ccccc2n1 | Kd [5]: 7.9 µM; IC50 [14]: > 50 µM

SMILES | ΔTm (Homo sapiens [1]) [°C] | ΔTm (Homo sapiens [2]) [°C] | Activity (Homo sapiens [3]) | Kd [4] [µM] | other results
CN(C)CCCNc1c2ccccc2nc2c1[nH]c1ccccc12 | 8 | 11.2 | inactive | 28 | Kd [5]: 5.02 µM

From ChEMBL document CHEMBL2375255, “New quinazoline derivatives for telomeric G-quadruplex DNA: effects of an added phenyl group on quadruplex binding ability” (Eur J Med Chem, 2013)
